Positions of bridges follow the written chain, without caps; N, C: chain ends. Non-standard residues stand in square brackets, D forms with d. Residues, ends and D or L forms follow the SMILES beside them. Bip(2'-Et-4'-OMe) = CCc1cc(OC)ccc1-c1ccc(C[C@H](N)C(=O)O)cc1; Bip(2'-Me) = Cc1ccccc1-c1ccc(C[C@H](N)C(=O)O)cc1; αMePhe(2,6-F2) = C[C@](N)(Cc1c(F)cccc1F)C(=O)O; Tyr(3-I) = N[C@@H](Cc1ccc(O)c(I)c1)C(=O)O; αMePhe(2-F) = C[C@](N)(Cc1ccccc1F)C(=O)O; hhPhe = N[C@@H](CCCc1ccccc1)C(=O)O; Aad = N[C@@H](CCCC(=O)O)C(=O)O; Aib = CC(C)(N)C(=O)O
Key:
[1] = target: T1, Glucagon-like peptide 1 receptor (Homo sapiens, UniProt P43220); assay: Agonist activity at human GLP-1R expressed in CHO cells assessed as cAMP accumulation incubated for 30 mins; format: functional, cell-based
In short: (§1)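 CHO cells stably expressing human GLP-1R, grown in DMEM/F12 with GlutaMAX, PenStrep and Geneticin, were lifted and resuspended in HBSS with 5.56 mM glucose, 0.1% BSA, 0.5 mM IBMX, 5 mM HEPES (final). 1000 cells/well were exposed to compound (10 μM to 100 fM) for 30 min at room temperature. After lysis with tracer/ULight reagents (2 h, room temperature), cAMP was read by LANCE Ultra TR-FRET. Values are geometric means with standard error.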

[2] = target: T1, Glucagon-like peptide 1 receptor; assay: Agonist activity at human GLP-1R expressed in CHO cells assessed as cAMP accumulation incubated for 30 mins relative to GLP1; format: functional, cell-based; in short: as §1
[3] = target: T1, Glucagon-like peptide 1 receptor; assay: Displacement of [125I]-18 from human GLP-1R expressed in CHO cell membranes incubated for 120 mins by scintillation counting based radioligand binding assay
[4] = target: T1, Glucagon-like peptide 1 receptor; assay: Ratio of Ki for displacement of [125I]-18 from human GLP-1R expressed in CHO cell membranes by scintillation counting based radioligand binding assay to EC50 for Agonist activity at human GLP-1R expressed in CHO cells assessed as cAMP accumulation

T1 sequence (P43220 whole entry): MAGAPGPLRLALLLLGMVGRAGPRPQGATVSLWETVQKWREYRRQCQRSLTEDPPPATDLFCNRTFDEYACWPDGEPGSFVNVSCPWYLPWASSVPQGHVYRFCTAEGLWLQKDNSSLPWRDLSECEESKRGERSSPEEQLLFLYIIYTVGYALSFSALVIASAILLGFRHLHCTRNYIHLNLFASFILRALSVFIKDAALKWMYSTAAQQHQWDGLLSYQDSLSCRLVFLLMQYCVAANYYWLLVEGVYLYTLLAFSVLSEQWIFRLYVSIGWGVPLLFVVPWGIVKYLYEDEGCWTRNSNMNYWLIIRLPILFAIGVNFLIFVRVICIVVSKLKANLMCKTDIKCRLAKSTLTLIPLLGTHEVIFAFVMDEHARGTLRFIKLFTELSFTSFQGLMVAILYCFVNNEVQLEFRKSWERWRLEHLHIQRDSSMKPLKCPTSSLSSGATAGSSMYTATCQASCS

Compound | EC50 [1] [nM] | Activity [2] [%] | Ki [3] [nM] | Ratio [4]
CCc1cc(OC)ccc1-c1ccc(C[C@H](NC(=O)[C@H](CC(=O)O)NC(=O)[C@H](CO)NC(=O)[C@@H](NC(=O)[C@](C)(Cc2ccccc2F)NC(=O)[C@H]2CCSSC[C@H](NC(=O)[C@@H](N)Cc3cnc[nH]3)C(=O)N[C@@H](CCC(=O)O)C(=O)NCC(=O)N2)[C@@H](C)O)C(=O)N[C@@H](CCCc2ccccc2)C(N)=O)cc1 | 190 | > 85 | 980 | –
CCc1cc(OC)ccc1-c1ccc(C[C@H](NC(=O)[C@@H]2CCCCNC(=O)C[C@H](NC(=O)CNC(=O)[C@H](CCC(=O)O)NC(=O)C(C)(C)NC(=O)[C@@H](N)Cc3cnc[nH]3)C(=O)N[C@@](C)(Cc3ccccc3F)C(=O)N[C@@H]([C@@H](C)O)C(=O)N[C@@H](CO)C(=O)N2)C(=O)N[C@@H](CCCc2ccccc2)C(N)=O)cc1 (H-H[Aib]EGD[αMePhe(2-F)]TSK[Bip(2'-Et-4'-OMe)][hhPhe]-NH2; lactam 5-9) | 320 | > 85 | 1200 | –
CCc1cc(OC)ccc1-c1ccc(C[C@H](NC(=O)[C@H](CC(=O)O)NC(=O)[C@H](CO)NC(=O)[C@@H](NC(=O)[C@](C)(Cc2ccccc2F)NC(=O)[C@@H]2CSSC[C@@H](NC(=O)[C@@H](N)Cc3cnc[nH]3)C(=O)N[C@@H](CCC(=O)O)C(=O)NCC(=O)N2)[C@@H](C)O)C(=O)N[C@@H](CCCc2ccccc2)C(N)=O)cc1 | 600 | > 85 | 2400 | –
CCc1cc(OC)ccc1-c1ccc(C[C@H](NC(=O)[C@H](CC(=O)O)NC(=O)[C@H](CO)NC(=O)[C@@H](NC(=O)[C@](C)(Cc2ccccc2F)NC(=O)[C@@H]2CCSSCC[C@@H](NC(=O)[C@@H](N)Cc3cnc[nH]3)C(=O)N[C@@H](CCC(=O)O)C(=O)NCC(=O)N2)[C@@H](C)O)C(=O)N[C@@H](CCCc2ccccc2)C(N)=O)cc1 | 200 | > 85 | 1700 | –
CCc1cc(OC)ccc1-c1ccc(C[C@H](NC(=O)[C@@H]2CCCC(=O)NCCCC[C@H](NC(=O)CNC(=O)[C@H](CCC(=O)O)NC(=O)C(C)(C)NC(=O)[C@@H](N)Cc3cnc[nH]3)C(=O)N[C@@](C)(Cc3ccccc3F)C(=O)N[C@@H]([C@@H](C)O)C(=O)N[C@@H](CO)C(=O)N2)C(=O)N[C@@H](CCCc2ccccc2)C(N)=O)cc1 (H-H[Aib]EGK[αMePhe(2-F)]TS[Aad][Bip(2'-Et-4'-OMe)][hhPhe]-NH2; lactam 5-9) | 95 | > 85 | 300 | –
CCc1cc(OC)ccc1-c1ccc(C[C@H](NC(=O)[C@@H]2CCCCNC(=O)CC[C@H](NC(=O)CNC(=O)[C@H](CCC(=O)O)NC(=O)C(C)(C)NC(=O)[C@@H](N)Cc3cnc[nH]3)C(=O)N[C@@](C)(Cc3ccccc3F)C(=O)N[C@@H]([C@@H](C)O)C(=O)N[C@@H](CO)C(=O)N2)C(=O)N[C@@H](CCCc2ccccc2)C(N)=O)cc1 (H-H[Aib]EGE[αMePhe(2-F)]TSK[Bip(2'-Et-4'-OMe)][hhPhe]-NH2; lactam 5-9) | 430 | > 85 | 320 | –
CCc1cc(OC)ccc1-c1ccc(C[C@H](NC(=O)[C@H](CC(=O)O)NC(=O)[C@H](CO)NC(=O)[C@@H](NC(=O)[C@](C)(Cc2ccccc2F)NC(=O)[C@@H]2CCSSCC[C@H](NC(=O)[C@@H](N)Cc3cnc[nH]3)C(=O)N[C@@H](CCC(=O)O)C(=O)NCC(=O)N2)[C@@H](C)O)C(=O)N[C@@H](CCCc2ccccc2)C(N)=O)cc1 | 390 | > 85 | 3000 | –
CCc1cc(OC)ccc1-c1ccc(C[C@H](NC(=O)[C@H](CC(=O)O)NC(=O)[C@H](CO)NC(=O)[C@@H](NC(=O)[C@](C)(Cc2ccccc2F)NC(=O)[C@@H](NC(=O)CNC(=O)[C@H](CCC(=O)O)NC(=O)C(C)(C)NC(=O)[C@@H](N)Cc2cnc[nH]2)[C@@H](C)O)[C@@H](C)O)C(=O)N[C@@H](CCCc2ccccc2)C(N)=O)cc1 (H-H[Aib]EGT[αMePhe(2-F)]TSD[Bip(2'-Et-4'-OMe)][hhPhe]-NH2) | 0.12 | > 85 | 0.57 | 3.5
CCc1cc(OC)ccc1-c1ccc(C[C@H](NC(=O)[C@H](CC(=O)O)NC(=O)[C@H](CO)NC(=O)[C@@H](NC(=O)[C@](C)(Cc2ccccc2F)NC(=O)[C@H]2CCSSC[C@@H](NC(=O)[C@@H](N)Cc3cnc[nH]3)C(=O)N[C@@H](CCC(=O)O)C(=O)NCC(=O)N2)[C@@H](C)O)C(=O)N[C@@H](CCCc2ccccc2)C(N)=O)cc1 | 81 | > 85 | 550 | –
CCc1cc(OC)ccc1-c1ccc(C[C@H](NC(=O)[C@H](CC(=O)O)NC(=O)[C@H](CO)NC(=O)[C@@H](NC(=O)[C@](C)(Cc2ccccc2F)NC(=O)[C@@H]2CSSC[C@H](NC(=O)[C@@H](N)Cc3cnc[nH]3)C(=O)N[C@@H](CCC(=O)O)C(=O)NCC(=O)N2)[C@@H](C)O)C(=O)N[C@@H](CCCc2ccccc2)C(N)=O)cc1 | 670 | > 85 | > 3100 | –
CCc1cc(OC)ccc1-c1ccc(C[C@H](NC(=O)[C@H](CC(=O)O)NC(=O)[C@H](CO)NC(=O)[C@@H](NC(=O)[C@](C)(Cc2ccccc2F)NC(=O)[C@H]2CSSCC[C@@H](NC(=O)[C@@H](N)Cc3cnc[nH]3)C(=O)N[C@@H](CCC(=O)O)C(=O)NCC(=O)N2)[C@@H](C)O)C(=O)N[C@@H](CCCc2ccccc2)C(N)=O)cc1 | 110 | > 85 | 4800 | 43
CCc1cc(OC)ccc1-c1ccc(C[C@H](NC(=O)[C@H](CC(=O)O)NC(=O)[C@H](CO)NC(=O)[C@@H](NC(=O)[C@](C)(Cc2ccccc2F)NC(=O)[C@H]2CSSCC[C@H](NC(=O)[C@@H](N)Cc3cnc[nH]3)C(=O)N[C@@H](CCC(=O)O)C(=O)NCC(=O)N2)[C@@H](C)O)C(=O)N[C@@H](CCCc2ccccc2)C(N)=O)cc1 | 730 | > 85 | > 8000 | –

The remaining lines, values ahead:

EC50 [1] [nM] | Activity [2] [%] | Ki [3] [nM] | Ratio [4] | Compound
0.045 | > 85 | 6 | – | CCc1cc(OC)ccc1-c1ccc(C[C@H](NC(=O)[C@H](CC(=O)O)NC(=O)[C@H](CO)NC(=O)[C@@H](NC(=O)[C@](C)(Cc2ccccc2F)NC(=O)[C@@H](NC(=O)CNC(=O)[C@H](CCC(=O)O)NC(=O)C(C)(C)NC(=O)[C@@H](N)Cc2cnc[nH]2)[C@@H](C)O)[C@@H](C)O)C(=O)N[C@@H](Cc2ccc(O)c(I)c2)C(N)=O)cc1 (H-H[Aib]EGT[αMePhe(2-F)]TSD[Bip(2'-Et-4'-OMe)][Tyr(3-I)]-NH2)
0.73 | > 85 | 41 | – | CCc1cc(OC)ccc1-c1ccc(C[C@H](NC(=O)[C@H](CC(=O)O)NC(=O)[C@H](CO)NC(=O)[C@@H](NC(=O)[C@](C)(Cc2ccccc2F)NC(=O)[C@H]2CCSSCC[C@@H](NC(=O)[C@@H](N)Cc3cnc[nH]3)C(=O)N[C@@H](CCC(=O)O)C(=O)NCC(=O)N2)[C@@H](C)O)C(=O)N[C@@H](CCCc2ccccc2)C(N)=O)cc1
68 | > 85 | 59 | – | CCc1cc(OC)ccc1-c1ccc(C[C@H](NC(=O)[C@@H]2CC(=O)NCCCC[C@H](NC(=O)CNC(=O)[C@H](CCC(=O)O)NC(=O)C(C)(C)NC(=O)[C@@H](N)Cc3cnc[nH]3)C(=O)N[C@@](C)(Cc3ccccc3F)C(=O)N[C@@H]([C@@H](C)O)C(=O)N[C@@H](CO)C(=O)N2)C(=O)N[C@@H](CCCc2ccccc2)C(N)=O)cc1 (H-H[Aib]EGK[αMePhe(2-F)]TSD[Bip(2'-Et-4'-OMe)][hhPhe]-NH2; lactam 5-9)
1.8 | > 85 | 130 | – | CCc1cc(OC)ccc1-c1ccc(C[C@H](NC(=O)[C@H](CC(=O)O)NC(=O)[C@H](CO)NC(=O)[C@@H](NC(=O)[C@](C)(Cc2ccccc2F)NC(=O)[C@H]2CCSSCC[C@H](NC(=O)[C@@H](N)Cc3cnc[nH]3)C(=O)N[C@@H](CCC(=O)O)C(=O)NCC(=O)N2)[C@@H](C)O)C(=O)N[C@@H](CCCc2ccccc2)C(N)=O)cc1
0.19 | > 85 | 0.66 | 3.5 | CCc1cc(OC)ccc1-c1ccc(C[C@H](NC(=O)[C@H](CC(=O)O)NC(=O)[C@H](CO)NC(=O)[C@@H](NC(=O)[C@](C)(Cc2c(F)cccc2F)NC(=O)[C@@H](NC(=O)CNC(=O)[C@H](CCC(=O)O)NC(=O)C(C)(C)NC(=O)[C@@H](N)Cc2cnc[nH]2)[C@@H](C)O)[C@@H](C)O)C(=O)N[C@@H](Cc2ccc(-c3ccccc3C)cc2)C(N)=O)cc1 (H-H[Aib]EGT[αMePhe(2,6-F2)]TSD[Bip(2'-Et-4'-OMe)][Bip(2'-Me)]-NH2)
10 | > 85 | 17 | – | CCc1cc(OC)ccc1-c1ccc(C[C@H](NC(=O)[C@@H]2CCC(=O)NCCCC[C@H](NC(=O)CNC(=O)[C@H](CCC(=O)O)NC(=O)C(C)(C)NC(=O)[C@@H](N)Cc3cnc[nH]3)C(=O)N[C@@](C)(Cc3ccccc3F)C(=O)N[C@@H]([C@@H](C)O)C(=O)N[C@@H](CO)C(=O)N2)C(=O)N[C@@H](CCCc2ccccc2)C(N)=O)cc1 (H-H[Aib]EGK[αMePhe(2-F)]TSE[Bip(2'-Et-4'-OMe)][hhPhe]-NH2; lactam 5-9)
